Bioassay records: PubChem, The Scripps Research Institute Molecular Screening Center
NPY-Y1 antag = NPY-Y1 receptor antagonists, primary screen, cell-based; inhibition, % at 3.6 µM; AID 1040, 2008; hit rate 1% among 200,000; HEK293-CNG Y1 cells, membrane potential fluorescence; NPY at EC95, then isoproterenol; Neuropeptide Y receptor type 1 (Homo sapiens), P25929;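 active = inhibition above the campaign mean inhibition of all tested compounds plus 3 SD, cut at about 20% in these data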;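 note: 0% = DMSO wells given NPY plus isoproterenol and 100% = isoproterenol alone without NPY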
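Material: HEK293 cells co-expressing NPY Y1 receptor and cyclic-nucleotide gated channel. Timing: compound incubation 1 h at room temperature, readout 45 min post-stimulation. Signal: fluorescence, membrane potential probe.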
NPY2 pot ag = NPY-Y2 potentiators or agonists, primary screen, cell-based; hit rate 0.45% among 220,000; activation, % at 3.6 µM; cells expressing NPY-Y2, potentiator/agonist read-out; Neuropeptide Y receptor type 2 (Homo sapiens), P49146; in the data active = activation above about 27%;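 note: cells stimulated with NPY near EC25 plus isoproterenol at EC100; 0% = vehicle plus submaximal agonist and 100% = vehicle plus saturating agonist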
Target sequence (P49146 whole entry, looked up): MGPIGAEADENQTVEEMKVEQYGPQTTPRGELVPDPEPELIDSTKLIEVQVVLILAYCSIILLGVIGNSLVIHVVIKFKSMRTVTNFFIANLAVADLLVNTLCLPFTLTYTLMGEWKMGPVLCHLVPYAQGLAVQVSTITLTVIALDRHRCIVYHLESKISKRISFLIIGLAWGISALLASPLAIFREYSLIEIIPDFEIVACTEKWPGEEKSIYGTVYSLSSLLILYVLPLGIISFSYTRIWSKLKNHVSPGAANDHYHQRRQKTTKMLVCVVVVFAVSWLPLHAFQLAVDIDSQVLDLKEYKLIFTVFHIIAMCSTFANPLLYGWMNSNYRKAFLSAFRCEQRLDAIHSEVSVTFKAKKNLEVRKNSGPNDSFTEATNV
NPY Y2 blocker = NPY-Y2 receptor antagonists, primary screen, cell-based; Neuropeptide Y receptor type 2 (Homo sapiens), P49146; NPY-Y2 expressing cells, antagonist mode; inhibition, % at 2.7 µM; hit rate 0.99% among 140,000; in the data active = inhibition above about 17%;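 note: 0% = vehicle with agonist challenge and 100% = reference antagonist with challenge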
NPY-Y1 PAM-ag = NPY-Y1 receptor potentiators or agonists, primary screen, cell-based. activation, % at 3.6 µM. AID 1304, 2008. NPY-Y1 expressing cells, potentiator/agonist activation. hit rate 0.37% among 220,000. Neuropeptide Y receptor type 1 (Homo sapiens), P25929; in the data active = activation above about 33%, passing the limit was not always enough;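 note: cells stimulated with NPY at EC10 then isoproterenol at EC100; 0% = low agonist plus stimulus and 100% = saturating agonist plus stimulus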
NPY-Y1 antag ct = NPY-Y1 receptor antagonists, selectivity check, counter-screen for NPY-Y2 antagonist project, cell-based | shares compounds with NPY Y2 blocker | cell-based NPY-Y1 antagonism counterscreen | inhibition, % at 3.6 µM | hit rate 19% among 710;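 note: cells challenged with NPY then isoproterenol with cAMP sensed through a CNG channel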
NPY-Y2 ant conf = NPY-Y2 receptor antagonists, retest of hits, confirmation, HEK293-CNG cells, membrane potential fluorescence, triplicate; shares compounds with NPY Y2 blocker; HEK293 NPY-Y2 CNG channel; inhibition, % at 2.8 µM; hit rate 32% among 710;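 active = mean inhibition of triplicate wells above the hit cutoff set in the primary screen, cut at about 17% in these data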;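 note: 0% = DMSO with NPY challenge and 100% = BIIE0246 high control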
NPY1 antag conf = NPY-Y1 receptor antagonists, retest of hits, confirmation, HEK293-CNG cells, membrane potential fluorescence, triplicate. shares compounds with NPY-Y1 antag. cAMP; NPY challenge against isoproterenol-raised cAMP. inhibition, % at 3.6 µM. hit rate 21% among 1,200. AID 1254, 2008;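 note: 0% = vehicle with agonist plus stimulus and 100% = stimulus alone without agonist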
NPY2 antag ctr = NPY-Y2 receptor antagonists, selectivity check, confirmation, counter-screen for NPY-Y1 antagonist project, HEK293-CNG cells, membrane potential fluorescence, triplicate. shares compounds with NPY-Y1 antag. antagonism; cells given NPY, then isoproterenol. inhibition, % at 3.6 µM. hit rate 28% among 1,200; in the data active = inhibition above about 17%;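 note: 0% = DMSO with agonist challenge and 100% = reference antagonist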
Starred values were filed as active, the others as inactive; . = no result given; + = active, no number; ! = not active in a repeat. Shown are actives, neighbours in structure and some others; about 1.8% of the full set was active somewhere. Cut-off read from the data, not from the text of the source, unless noted: active = inhibition above about 20%; inactive = the rest.

SMILES	NPY-Y1 antag	NPY2 pot ag	NPY Y2 blocker	NPY-Y1 PAM-ag	NPY-Y1 antag ct	NPY-Y2 ant conf	NPY1 antag conf	NPY2 antag ctr
CC(=O)Nc1ccc(S(=O)(=O)NCCSCc2cccc(Cl)c2)cc1	-9	7	5	11	.	.	.	.
COc1ccc(NCC(=O)Nc2ccc(Br)cc2F)c(OC)c1	.	1	.	35	.	.	.	.
Cc1cc(C)c(C#N)c(SCc2[nH]nc3c2C(c2ccc(F)cc2)C(C#N)=C(N)O3)n1 (stereo not given)	42*	-15	11	-41	.	.	57*	41*
O=C(c1ccc(Br)o1)N(Cc1ccccc1)Cc1ccccc1	20*	-16	14	-14	.	.	7	5
CC(=O)Nc1ccc(NC(=O)COC(=O)c2cnccn2)cc1	-5	-3	.	-6	.	.	.	.
Nc1nonc1C(=O)NCCNCc1ccccc1OCc1ccc(F)cc1	10	-36	17*	-21	12	12	.	.
O=C(NCc1nc(-c2ccc(C(F)(F)F)cc2)no1)Nc1ccc(OC(F)(F)F)cc1	.	-24	.	5	.	.	.	.
Cc1nc(N2CCCCC2)c2c(C)c(C(=O)Nc3ccccc3C(F)(F)F)sc2n1	27*	-37	.	-47	.	.	22*	15
Cc1cc(N/N=C/c2ccc(F)cc2)nc(NCc2ccccc2)n1	.	-40	.	-14	.	.	.	.
Cc1cc(NCCCn2ccnc2)n2nc(C)c(-c3ccccc3)c2n1	-4	13	3	-8	.	.	.	.
CCCOc1ccc2oc(=O)c3c(c2c1)CCCN3C(=O)CN1CCN(C(=O)c2ccco2)CC1	-2	0	0	-5	.	.	.	.
Cc1[nH]c2ccccc2c1/C=N/Nc1ccc([N+](=O)[O-])cc1	-15	56*	-9	65*	.	.	.	.
O=C(CCc1nc(-c2ccccc2)c(-c2ccccc2)o1)OCc1ccc(Br)cc1	5	-16	18*	-8	12	20*	.	.
Cc1nc2c3ccccc3nc(SCC(=O)c3ccc(Cl)cc3)n2n1	13	-5	27*	5	21*	15	.	.
CCc1cccc(CC)c1NC(=O)Cn1c(-c2ccccc2Cl)nc2ccccc21	8	-4	24*	-2	13	11	.	.
C(=C\c1ccccc1)/CSc1nnc(-c2ccncc2)n1Cc1ccco1	-1	6	1	-20	.	.	.	.
O=C(CCc1ccc(S(=O)(=O)N2CCOCC2)cc1)Nc1ccc2c(c1)OCCO2	.	-19	.	-9	.	.	.	.
Cc1ccc(S(=O)(=O)N2CCOCC2)cc1NC(=O)COC(=O)c1cc(=O)c2ccccc2o1	4	-5	1	10	.	.	.	.
Cc1ccc(SCCC(=O)OCC(=O)NCC2CCCCC2)cc1	36*	-36	.	-64	.	.	14	9
C/C(=N\Nc1nc2ccccc2s1)c1ccc(Br)s1	31*	11	.	26	.	.	8	20*
Cn1c2ccccc2c2cnn(CC(=O)O)c(=O)c21	26*	-40	12	-48	.	.	7	7
Cc1ccc2nc3c(c(Nc4ccc5c(c4)OCCO5)c2c1)CCC3	13	19	22*	-13	13	13	.	.
CN(C)C(=O)COC(=O)c1cccc(CN2C(=O)c3ccccc3C2=O)c1	2	2	.	2	.	.	.	.
CCCC(=O)Nc1ccc(-c2csc(N/N=C\c3ccncc3)n2)cc1	.	-1	.	0	.	.	.	.
CCCC(=O)N1CCN(c2ccc(NC(=O)c3cccs3)cc2)CC1	-3	-3	.	6	.	.	.	.
SMILES	NPY-Y1 antag	NPY2 pot ag	NPY Y2 blocker	NPY-Y1 PAM-ag	NPY-Y1 antag ct	NPY-Y2 ant conf	NPY1 antag conf	NPY2 antag ctr
COC(=O)[C@@]1(Cc2ccc(F)cc2)[C@H]2c3cc(C(=O)N4CCCC4)n(CCc4c[nH]c5ccc(OC)cc45)c3C[C@H]2CN1C(=O)c1ccccc1	0	3	-3	-15	.	.	.	.
O=C(N/N=C/c1ccco1)c1ccccc1OCc1ccc(Br)cc1	16	-47	33*	-59	20	20*	.	.
Cc1nc(SC2CC(=O)N(c3ccccc3)C2=O)nc2c1CCCC2 (stereo not given)	19	-31	21*	-15	17	14	.	.
c1ccc(N(c2ccccc2)c2nc(-n3ccnc3)nc(-n3ccnc3)n2)cc1	3	18	23*	36	6	3	.	.
COc1cccc(CNc2nc3ccccc3n2CCN2CCCCC2)c1	14	-16	19*	-27	13	16	.	.
COc1cc(/C=N/N=C(/N)c2nonc2N)cc(Br)c1OCc1cccc(C)c1	21*	-17	11	-19	.	.	15	14
CC1(C)Cc2cccc(C(=O)Nc3ccc(F)cc3F)c2O1	.	-17	.	-41	.	.	.	.
Cc1cccc(OCC(=O)Nc2ccc(C(=O)c3ccc(C(=O)O)cc3)cc2)c1	-8	4	.	13	.	.	.	.
CCOC(=O)CSc1nc2ccccc2c(=O)n1CC	7	-5	5	-17	.	.	.	.
CCN(CC)S(=O)(=O)c1cccc(NC(=O)c2ccc(C#N)cc2)c1	22*	-23	.	-14	.	.	-1	3
CCOC(=O)c1c(NC(=O)c2ccco2)n(C2CCCCC2)c2nc3ccccc3nc12	25*	8	10	3	.	.	-3	-2
CSc1ccc(C2c3[nH]c4ccccc4c3CCN2C(=O)c2cc(C)n(C)n2)cc1 (stereo not given)	27*	-26	.	-13	.	.	15	41*
CCCCN(C)C(=O)Cn1c(=O)oc2cc(S(=O)(=O)N3CC(C)CC(C)C3)ccc21 (stereo not given)	.	-16	.	-15	.	.	.	.
O=C(Nc1cccc(C(F)(F)F)c1)C(=O)N1CCCCC1	1	-1	.	9	.	.	.	.
Cc1ccccc1NC1=C(Cl)C(=O)N(C2CCCCC2)C1=O	22*	7	3	-14	.	.	7	1
c1ccc(-c2ccccc2OCCOCCN2CCc3ccccc3C2)cc1	16	-11	.	-11	.	.	.	.
CCCCOC(=O)Cn1c(=N)n(CCC)c2ccccc21	40*	-7	7	1	.	.	3	5
